Insulin prom act = TRM-6 insulin promoter activation; AID 1296; TRM-6 cells, insulin promoter eGFP reporter, imaging; plate-scaled: unstimulated 0, stimulated control 100; 130,000 tested, 0.81% active; activation, % at 2 µM;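 active = activation at 2 µM above a set limit, confirmed on inspection of the cell images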;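 also: share of cells whose green reporter signal exceeds an intensity cutoff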
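System: human fetal islet-derived TRM-6 cells with tamoxifen-inducible insulin promoter–eGFP reporter; input: seeding density of 1,000 cells per well; buffer or medium: Low-glucose (5.5 mM) medium with tamoxifen; incubation: compound exposure 48 h, 37 °C; measured by: high-content imaging of fixed cells with Hoechst nuclear stain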
The depositor's hits bear a star. Many of the other results were omitted from the sample, so hits are more common in it than they were.

SMILES	Insulin prom act
COC(=O)C1=C(C)C(c2cccs2)NC(=O)N1C (centres undefined)	-2.6
Cc1ccc(/C=C/C(=O)Nc2ccccc2C(N)=O)cc1	3.1
COC(=O)Cc1ccc(O)c(N)c1	-5.6
O=C1c2ccccc2C(=O)N1CCC(=O)N1CCc2ccccc21	0.0
COc1ccc(C(=O)n2nc(C)cc2Nc2ccccc2)cc1	6.5
Cc1ccc(-c2ccc(C(=O)O)c(C)n2)cc1	385.7*
COc1cccc(/C=C/C(=O)c2ccc[nH]2)c1	-6.8
CCOC(=O)Cn1c(C)nc2c(C(=O)OCC)sc(C)c2c1=O	76.3*
CCOC(=O)c1ccccc1NC(=O)CSc1ccccc1	-7.0
COc1cc2c(cc1OC)C(C(=O)Nc1cccc(C)n1)C(c1cccnc1)N(C)C2=O (centres undefined)	0.0
O=C(O)c1cccc(NC(=O)C2C3C=CC(C3)C2C(=O)O)c1 (centres undefined)	4.9
C[C@H](CO)NC(=O)[C@H](C)[C@H]1C[C@]1(C)[C@H](NC(=O)OCc1ccccc1)c1ccccc1	0.0
Cc1cc(C)nc(NS(=O)(=O)c2ccc(NC(=O)COc3ccccc3)cc2)n1	-2.7
Cc1cc(SCC(=O)c2cc3ccccc3o2)nc2ccccc12	8.3
Cc1ccc(C(=O)NCC(=O)OCC(=O)/C=C2\N(C)c3ccccc3C2(C)C)cc1C	-6.7
COc1ccc(N2C(=O)N(Cc3ccccc3F)c3ccccc3S2(=O)=O)cc1	136.4
O=c1oc2cc(O)ccc2c2c1CCCC2	118.5
Cn1cccc1C(=O)OCC(=O)c1cc2ccccc2o1	184.6*
COCC(=O)N1CCN(c2cccc(Cl)c2)CC1	5.9
CC1CCN(CCc2nc3cc(NC(=O)NC4CCCCC4)ccc3n2C)CC1	7.7
CN(C)CCNc1ncnc2ccccc12	3.2
CC(c1n[nH]c(=S)n1-c1ccc(F)cc1)N1CCCCC1 (centres undefined)	2.4
COc1ccc(CCN2C(=O)C3CC(C)=C(C)CC3C2=O)cc1OC (centres undefined)	207.1
COc1cc2c(cc1NC(=O)CSc1cccc[n+]1[O-])oc1ccccc12	0.0
CNC(=O)CSc1nc(-c2ccccc2)c(-c2ccccc2)[nH]1	0.0
SMILES	Insulin prom act
Cc1cc(NC(=O)c2ccc(S(=O)(=O)N(C)C)cc2)no1	7.7
CN(Cc1nc(-c2ccncc2)no1)S(=O)(=O)c1ccccc1	23.5
O=C1CCC(C(=O)NC2(C(=O)NC3CCCCC3)CCCCC2)N1 (centres undefined)	-81.8
COc1ccc(NS(=O)(=O)c2cc(N/C(=N\S(=O)(=O)c3ccccc3)c3ccc(F)cc3)ccc2Cl)cc1	76.0*
Cc1cc(C)c(NC(=O)CSc2nnc(-c3ccncc3)n2Cc2ccco2)c(Cl)c1	-3.2
C/C(=N\NC(=O)CSc1nc(C)cc(C)n1)c1cccs1	-2.9
O=C(O)C1C2C=CC(C2)C1C(=O)Nc1cccc(F)c1 (centres undefined)	-5.4
Cc1cccc(N=C2NC(=O)/C(=C/c3cccs3)S2)c1	0.0
Cc1ccnc(N2CCC(C(=O)NNC(=O)c3ccccc3C)CC2)n1	-6.5
COc1cccc(-c2nnc(SCC(N)=O)n2-c2ccc(Cl)cc2)c1	0.0
Cc1c(O)cc2n(c1=O)-c1ccccc1C2(C)C	234.9
N#Cc1c(NCCCO)nc(-c2ccccc2)c2c1CCCC2	0.0
O=C1CCSc2ccc(Cl)cc2N1Cc1ccc(Cl)cc1	3.7
CCOC(=O)c1c(-c2ccc(C)cc2)csc1NC(=O)C1CCCO1 (centres undefined)	-1.6
O=C(Cc1ccccc1)NCC1CCCO1 (centres undefined)	3.1
COc1cccc(C2c3[nH]c4ccccc4c3CCN2C(=O)Cn2cncn2)c1OC (centres undefined)	-2.4
O=C(CSc1ccc(-c2ccccn2)nn1)NCc1ccccc1	-8.3
COc1ccc(Cn2c(-c3ccc(OC)cc3)nc3ccccc32)cc1	8.6
OCCC1CN(CC(c2ccccc2)c2ccccc2)CCN1C1CCCC1 (centres undefined)	0.0
Cc1ncc([N+](=O)[O-])n1CC(=O)NCc1ccccc1	-6.7
COc1cccc(-n2c(SCC(N)=O)nc3c([nH]c4ccccc43)c2=O)c1	252.2*
O=c1cc(CS(=O)(=O)c2ccccc2)nc(-c2ccncc2)[nH]1	331.3*
CSc1nc2c(c(-c3ccccc3)c1C#N)CCC2	411.1*
Cc1ccc2nc(/C(C#N)=C\c3cc(C)n(-c4cccc([N+](=O)[O-])c4)c3C)[nH]c2c1	0.0
CC(C)NC(=O)c1onc(CSc2cccc(Cl)c2)c1C(=O)O	-8.1
SMILES	Insulin prom act
CC(=O)Oc1cccc(N2C(=O)c3ccc(C(=O)Nc4c[nH]c(=O)[nH]c4=O)cc3C2=O)c1	214.3*
O=C(COc1cccc(Cl)c1)Nc1ccc(N2CCOCC2)cc1	0.0
Cc1ccccc1N1C(=O)CN(Cc2sccc2C)C1=S	84.0*
CCc1ccc(NC(=O)CSc2ccccn2)cc1	104.8
Cc1nc(CC(=O)N2CCN(c3cccc(C)c3C)CC2)cs1	0.0
CCOc1ccccc1NC(=O)C(NCC1(N2CCCCC2)CCCCC1)c1ccccc1 (centres undefined)	128.6
C#CC[N+](C)(C)C(C#Cc1ccccc1)CC=C (centres undefined)	-2.3
C/C(=N\OCC(=O)Nn1c(=O)[nH]c2ccccc2c1=O)c1ccccc1	-5.6
COc1ccc(Cl)cc1NC(=O)c1ccccc1C	-2.9
COc1ccc(C2c3cc(OC)c(OC)cc3CCN2C2CC(=O)N(c3ccccc3)C2=O)cc1OC (centres undefined)	9.7
COC(=O)c1ccc(NC(=O)COc2ccc(S(=O)(=O)NC(C)(C)C)cc2)cc1	442.9*
CCOC(=O)COc1ccc2c3c(c(=O)oc2c1C)CCC3	518.8*
O=C(NC(=S)Nc1nc2ccccc2s1)c1cccs1	-7.4
O=C(Nc1ccc2c(c1)CCC2)C1CCN(c2ncccn2)CC1	-9.4
CCOc1ccc(NC(=O)c2cccc(OC(=S)N3CCOCC3)c2)cc1	-7.1
COCCCN(C(=O)Nc1cccc(Cl)c1)C(C)c1ccccn1 (centres undefined)	641.7*
Cc1cccc(-c2n[nH]c(=S)n2/N=C/c2ccc(C)s2)c1	5.6
CCOC(=O)c1sc2nc(SCC(=O)N(CC)CC)n(CCCN3CCCC3=O)c(=O)c2c1C	114.3
CCOc1ccc(NC(=O)C2CCCN(C(=O)NCc3ccccc3)C2)cc1 (centres undefined)	493.3*
COc1ccc(CCNC2CC(=O)N(N(C)C)C2=O)cc1OC (centres undefined)	-2.6
CCCCn1ccnc1C(=O)c1cc(S(=O)(=O)N2CCOCC2)ccc1C	88.9*
Cc1cc(NC(=O)c2ccc(NC(=O)CC(C)C)cc2)no1	523.1*
CCOC(=O)c1oc2ccc(CNC(C)(C)C)c(Cl)c2c1C	431.3*
CCC(=O)Oc1c(-c2ccccc2)c2nc3ccccc3nc2c2ccccc12	376.2
COc1ccc(OC)c(C(=O)CSc2nnc(Cc3cccs3)n2CCc2ccccc2)c1	-2.8
O=C(CSCc1ccc(Cl)cc1)Nc1ccc(S(=O)(=O)N2CCOCC2)cc1	-5.1
CC(C)(C)Cc1nc(-c2ccc(Cl)cc2)no1	0.0
Cn1c(Cc2ccccc2)nnc1SCC(=O)c1cccs1	-5.7

From PubChem
